ChEMBL document CHEMBL1152997, “Prevalence of and molecular basis for tuberculosis drug resistance in the Republic of Georgia: validation of a QIAplex system for detection of drug resistance-related mutations” (2008)

Columns and labels:
Format in all cases: functional
[1] = tested on: Mycobacterium tuberculosis; test: Antimycobacterial activity against Mycobacterium tuberculosis clinical isolates from tuberculosis patient assessed as percent sensitive isolates at 2 ug/ml by absolute-concentration method
In short: (§1)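 Consecutive clinical M. tuberculosis isolates (196), Tbilisi, Jan–Mar 2006, primary culture on Lowenstein-Jensen medium. Suspension adjusted to 1 McFarland in sterile saline. 0.2 ml was plated onto drug-containing solid medium: a 10-fold dilution series for the 2, 4 and 40 µg/ml media, and a 100-fold dilution for the 0.2 µg/ml medium. Incubation at 37°C, 5–10% CO2, 28 days.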

[2] = tested on: Mycobacterium tuberculosis; test: Antimycobacterial activity against Mycobacterium tuberculosis clinical isolates from tuberculosis patient assessed as percent specific isolates at 2 ug/ml by absolute-concentration method
[3] = tested on: Mycobacterium tuberculosis; test: Antimycobacterial activity against Mycobacterium tuberculosis clinical isolates from tuberculosis patient assessed as percent sensitive isolates at 0.2 ug/ml by absolute-concentration method; in short: as §1
[4] = tested on: Mycobacterium tuberculosis; test: Antimycobacterial activity against Mycobacterium tuberculosis clinical isolates from tuberculosis patient assessed as percent specific isolates at 0.2 ug/ml by absolute-concentration method
[5] = tested on: Mycobacterium tuberculosis; test: Antimycobacterial activity against Mycobacterium tuberculosis clinical isolates from tuberculosis patient assessed as percent sensitive isolates at 40 ug/ml by absolute-concentration method; in short: as §1
[6] = tested on: Mycobacterium tuberculosis; test: Antimycobacterial activity against Mycobacterium tuberculosis clinical isolates from tuberculosis patient assessed as percent specific isolates at 40 ug/ml by absolute-concentration method
[7] = tested on: Mycobacterium tuberculosis; test: Antimycobacterial activity against Mycobacterium tuberculosis clinical isolates from tuberculosis patient assessed as percent sensitive isolates at 4 ug/ml by absolute-concentration method; in short: as §1
[8] = tested on: Mycobacterium tuberculosis; test: Antimycobacterial activity against Mycobacterium tuberculosis clinical isolates from tuberculosis patient assessed as percent specific isolates at 4 ug/ml by absolute-concentration method

**Q.** Which results are given for `CC[C@@H](CO)NCCN[C@@H](CC)CO` [ETHAMBUTOL]?
**A.** Activity [1]: 50%; Activity [2]: 98.9%

**Q.** Which results are given for `NNC(=O)c1ccncc1` [ISONIAZID]?
**A.** Activity [3]: 85.4%; Activity [4]: 96.1%

**Q.** With `CO[C@H]1/C=C/O[C@@]2(C)Oc3c(C)c(O)c4c(O)c(c(/C=N/N5CCN(C)CC5)c(O)c4c3C2=O)NC(=O)/C(C)=C\C=C\[C@H](C)[C@H](O)[C@@H](C)[C@@H](O)[C@@H](C)[C@H](OC(C)=O)[C@@H]1C` [RIFAMPIN] as the compound, how does the Activity [5] read?
**A.** 94.5%

**Q.** What about the Activity [6] of the same compound?
**A.** 99.4%

**Q.** Which results are given for `CN[C@@H]1[C@H](O[C@H]2[C@H](O[C@H]3[C@H](O)[C@@H](O)[C@H](N=C(N)N)[C@@H](O)[C@@H]3N=C(N)N)O[C@@H](C)[C@]2(O)C=O)O[C@@H](CO)[C@H](O)[C@H]1O` [STREPTOMYCIN]?
**A.** Activity [7]: 69.6%; Activity [8]: 99.2%
